Source: ChEMBL document CHEMBL4823258, “Development of Dimethylisoxazole-Attached Imidazo[1,2-a]pyridines as Potent and Selective CBP/P300 Inhibitors” (J Med Chem, 2021)
The source made the active and inactive calls. The rule behind the calls is not given here.

What was measured:
Homo sapiens = species on record: Homo sapiens; experiment: Selectivity ratio of IC50 for His-tagged BRD4 BD1 (unknown origin) using biotinylated-JQ1 peptide as substrate to IC50 for His-tagged CBP (unknown origin) using biotinylated-H3K56ac peptide as substrate incubated for 1 hr by AlphaScreen assay
CREB-binding protein [1] = target: T1, CREB-binding protein (Homo sapiens, UniProt Q92793); experiment: Inhibition of His-tagged CBP (unknown origin) using biotinylated-H3K56ac peptide as substrate incubated for 1 hr by AlphaScreen assay
Target sequence in this assay (Q92793 whole entry): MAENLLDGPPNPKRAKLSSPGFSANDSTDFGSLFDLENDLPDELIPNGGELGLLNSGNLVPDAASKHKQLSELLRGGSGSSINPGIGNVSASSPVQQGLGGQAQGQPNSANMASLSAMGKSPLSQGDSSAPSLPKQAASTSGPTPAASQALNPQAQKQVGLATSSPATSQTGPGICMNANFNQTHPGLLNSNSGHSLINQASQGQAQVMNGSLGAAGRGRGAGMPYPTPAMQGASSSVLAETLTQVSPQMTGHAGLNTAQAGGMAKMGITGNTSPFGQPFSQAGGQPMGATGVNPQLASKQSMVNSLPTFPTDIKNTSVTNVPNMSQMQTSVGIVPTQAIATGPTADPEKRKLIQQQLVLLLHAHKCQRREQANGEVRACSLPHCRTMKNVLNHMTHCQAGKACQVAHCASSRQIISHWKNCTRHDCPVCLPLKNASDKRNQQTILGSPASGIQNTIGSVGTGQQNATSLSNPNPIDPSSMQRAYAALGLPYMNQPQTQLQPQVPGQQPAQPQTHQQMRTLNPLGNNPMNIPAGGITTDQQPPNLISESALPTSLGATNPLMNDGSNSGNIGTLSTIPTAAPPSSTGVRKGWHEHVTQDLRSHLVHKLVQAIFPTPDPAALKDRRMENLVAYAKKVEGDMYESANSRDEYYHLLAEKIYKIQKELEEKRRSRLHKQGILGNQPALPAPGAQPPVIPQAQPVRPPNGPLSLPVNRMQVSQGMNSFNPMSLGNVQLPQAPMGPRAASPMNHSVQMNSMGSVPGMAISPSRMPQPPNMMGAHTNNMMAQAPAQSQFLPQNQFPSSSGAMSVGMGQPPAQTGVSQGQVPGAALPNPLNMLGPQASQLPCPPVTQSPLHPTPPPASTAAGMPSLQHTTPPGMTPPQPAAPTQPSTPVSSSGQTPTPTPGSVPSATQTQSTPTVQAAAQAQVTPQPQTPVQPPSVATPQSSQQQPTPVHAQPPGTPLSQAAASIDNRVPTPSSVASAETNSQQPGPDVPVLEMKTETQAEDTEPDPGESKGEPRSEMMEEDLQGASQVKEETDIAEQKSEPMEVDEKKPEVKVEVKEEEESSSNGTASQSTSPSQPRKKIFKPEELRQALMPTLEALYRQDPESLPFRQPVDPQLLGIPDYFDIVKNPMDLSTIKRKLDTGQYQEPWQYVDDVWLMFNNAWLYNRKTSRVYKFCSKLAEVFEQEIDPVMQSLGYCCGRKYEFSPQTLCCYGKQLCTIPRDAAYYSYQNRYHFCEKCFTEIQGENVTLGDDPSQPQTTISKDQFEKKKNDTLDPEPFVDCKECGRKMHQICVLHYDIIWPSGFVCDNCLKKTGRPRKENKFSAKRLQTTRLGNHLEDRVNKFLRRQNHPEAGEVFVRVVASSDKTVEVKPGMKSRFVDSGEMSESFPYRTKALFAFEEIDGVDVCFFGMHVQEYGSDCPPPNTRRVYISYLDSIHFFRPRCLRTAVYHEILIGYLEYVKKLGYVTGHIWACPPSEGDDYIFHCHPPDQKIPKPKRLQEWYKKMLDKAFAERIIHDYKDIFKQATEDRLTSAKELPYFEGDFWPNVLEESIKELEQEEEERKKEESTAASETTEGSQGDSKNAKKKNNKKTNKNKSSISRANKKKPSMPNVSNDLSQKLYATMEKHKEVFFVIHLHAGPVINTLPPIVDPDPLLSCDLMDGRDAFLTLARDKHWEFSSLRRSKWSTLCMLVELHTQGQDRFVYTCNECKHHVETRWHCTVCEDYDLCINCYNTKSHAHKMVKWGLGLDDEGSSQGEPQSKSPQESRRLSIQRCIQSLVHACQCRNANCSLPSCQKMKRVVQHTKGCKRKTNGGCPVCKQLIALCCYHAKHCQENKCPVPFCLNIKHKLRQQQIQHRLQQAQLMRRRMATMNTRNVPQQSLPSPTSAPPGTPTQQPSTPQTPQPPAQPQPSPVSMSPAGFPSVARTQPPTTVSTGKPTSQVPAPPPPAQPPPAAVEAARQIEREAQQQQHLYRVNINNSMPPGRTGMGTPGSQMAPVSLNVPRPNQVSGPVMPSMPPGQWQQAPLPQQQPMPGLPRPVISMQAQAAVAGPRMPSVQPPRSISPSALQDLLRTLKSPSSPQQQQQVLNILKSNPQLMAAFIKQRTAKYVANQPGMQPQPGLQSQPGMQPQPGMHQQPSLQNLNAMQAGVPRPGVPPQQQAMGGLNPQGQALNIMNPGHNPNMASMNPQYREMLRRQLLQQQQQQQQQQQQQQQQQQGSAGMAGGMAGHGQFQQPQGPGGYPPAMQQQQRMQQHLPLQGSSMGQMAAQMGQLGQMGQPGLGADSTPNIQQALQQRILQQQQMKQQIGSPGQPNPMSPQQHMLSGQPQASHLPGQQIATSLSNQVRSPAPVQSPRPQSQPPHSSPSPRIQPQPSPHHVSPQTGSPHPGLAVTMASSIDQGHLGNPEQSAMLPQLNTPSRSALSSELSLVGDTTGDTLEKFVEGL

[2] = target: T2, Bromodomain-containing protein 4 (Homo sapiens, UniProt O60885); experiment: Inhibition of His-tagged BRD4 BD1 (unknown origin) using biotinylated-JQ1 peptide as substrate incubated for 1 hr by AlphaScreen assay
[3] = target: CREB-binding protein/Histone acetyltransferase p300 (Homo sapiens) (UniProt Q09472+Q92793); experiment: Inhibition of CBP/EP300 in human MM1.S cells assessed as perturbation of IRF4/Myc axis at 2.5 uM incubated for 24 hrs by immunoblot analysis
CREB-binding protein [4] = target: T1, CREB-binding protein; experiment: Binding affinity to human partial length CREBBP (R1081 to G1197 residues) expressed in bacterial expression system by BromoELECT assay
Method in brief: (§1)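 Kd by Eurofins BromoELECT, standard protocol, measured in duplicate.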
Target sequence in this assay (Q92793 whole entry): as above

[5] = target: T3, Histone acetyltransferase p300 (Homo sapiens, UniProt Q09472); experiment: Binding affinity to human partial length EP300 (A1040 to G1161 residues) expressed in bacterial expression system by BromoELECT assay; method in brief: as §1
[6] = target: T2, Bromodomain-containing protein 4; experiment: Binding affinity to human partial length BRD4 bromodomain 1 long isoform (N44 to E168 residues) expressed in bacterial expression system by BromoELECT assay; method in brief: as §1
[7] = target: T2, Bromodomain-containing protein 4; experiment: Binding affinity to human partial length BRD4 bromodomain 1 long isoform (N44 to E168 residues) expressed in bacterial expression system assessed as melting temperature by differential scanning fluorometry (reference value: 50.1 degreeC)
[8] = target: T3, Histone acetyltransferase p300; experiment: Binding affinity to human partial length EP300 (A1040 to G1161 residues) expressed in bacterial expression system assessed as melting temperature by differential scanning fluorometry (reference value: 42.1 degreeC)
CREB-binding protein [9] = target: T1, CREB-binding protein; experiment: Binding affinity to human partial length CREBBP (R1081 to G1197 residues) expressed in bacterial expression system assessed as melting temperature by differential scanning fluorometry (reference value: 46.7 degreeC)
MOLM-13 = experiment: Cytotoxicity against human MOLM-13 cells assessed as cell growth inhibition incubated for 5 days by CellTiter-Glo luminescence assay; type: functional, cell-based; details: MOLM-13, 120 h
CREB-binding protein [10] = target: T1, CREB-binding protein; experiment: Inhibition of CBP in human MOLM-13 cells assessed as reduction in H3K27Ac level at 1 to 10 uM incubated for 2 hrs by Western blot analysis; type: cell-based; details: dose 1-10 µM
CREB-binding protein [11] = target: T1, CREB-binding protein; experiment: Inhibition of CBP in human MOLM-13 cells assessed as reduction in H3K27Ac level at 3 uM incubated for 2 hrs
CREB-binding protein [12] = target: T1, CREB-binding protein; experiment: Inhibition of CBP in human MOLM-13 cells assessed as depletion of Myc at 1 to 10 uM incubated for 2 hrs by Western blot analysis; type: cell-based; details: dose 1-10 µM

CREB-binding protein/Histone acetyltransferase p300 (Homo sapiens), sequence (Q09472 whole entry, looked up, the tested form may be a part): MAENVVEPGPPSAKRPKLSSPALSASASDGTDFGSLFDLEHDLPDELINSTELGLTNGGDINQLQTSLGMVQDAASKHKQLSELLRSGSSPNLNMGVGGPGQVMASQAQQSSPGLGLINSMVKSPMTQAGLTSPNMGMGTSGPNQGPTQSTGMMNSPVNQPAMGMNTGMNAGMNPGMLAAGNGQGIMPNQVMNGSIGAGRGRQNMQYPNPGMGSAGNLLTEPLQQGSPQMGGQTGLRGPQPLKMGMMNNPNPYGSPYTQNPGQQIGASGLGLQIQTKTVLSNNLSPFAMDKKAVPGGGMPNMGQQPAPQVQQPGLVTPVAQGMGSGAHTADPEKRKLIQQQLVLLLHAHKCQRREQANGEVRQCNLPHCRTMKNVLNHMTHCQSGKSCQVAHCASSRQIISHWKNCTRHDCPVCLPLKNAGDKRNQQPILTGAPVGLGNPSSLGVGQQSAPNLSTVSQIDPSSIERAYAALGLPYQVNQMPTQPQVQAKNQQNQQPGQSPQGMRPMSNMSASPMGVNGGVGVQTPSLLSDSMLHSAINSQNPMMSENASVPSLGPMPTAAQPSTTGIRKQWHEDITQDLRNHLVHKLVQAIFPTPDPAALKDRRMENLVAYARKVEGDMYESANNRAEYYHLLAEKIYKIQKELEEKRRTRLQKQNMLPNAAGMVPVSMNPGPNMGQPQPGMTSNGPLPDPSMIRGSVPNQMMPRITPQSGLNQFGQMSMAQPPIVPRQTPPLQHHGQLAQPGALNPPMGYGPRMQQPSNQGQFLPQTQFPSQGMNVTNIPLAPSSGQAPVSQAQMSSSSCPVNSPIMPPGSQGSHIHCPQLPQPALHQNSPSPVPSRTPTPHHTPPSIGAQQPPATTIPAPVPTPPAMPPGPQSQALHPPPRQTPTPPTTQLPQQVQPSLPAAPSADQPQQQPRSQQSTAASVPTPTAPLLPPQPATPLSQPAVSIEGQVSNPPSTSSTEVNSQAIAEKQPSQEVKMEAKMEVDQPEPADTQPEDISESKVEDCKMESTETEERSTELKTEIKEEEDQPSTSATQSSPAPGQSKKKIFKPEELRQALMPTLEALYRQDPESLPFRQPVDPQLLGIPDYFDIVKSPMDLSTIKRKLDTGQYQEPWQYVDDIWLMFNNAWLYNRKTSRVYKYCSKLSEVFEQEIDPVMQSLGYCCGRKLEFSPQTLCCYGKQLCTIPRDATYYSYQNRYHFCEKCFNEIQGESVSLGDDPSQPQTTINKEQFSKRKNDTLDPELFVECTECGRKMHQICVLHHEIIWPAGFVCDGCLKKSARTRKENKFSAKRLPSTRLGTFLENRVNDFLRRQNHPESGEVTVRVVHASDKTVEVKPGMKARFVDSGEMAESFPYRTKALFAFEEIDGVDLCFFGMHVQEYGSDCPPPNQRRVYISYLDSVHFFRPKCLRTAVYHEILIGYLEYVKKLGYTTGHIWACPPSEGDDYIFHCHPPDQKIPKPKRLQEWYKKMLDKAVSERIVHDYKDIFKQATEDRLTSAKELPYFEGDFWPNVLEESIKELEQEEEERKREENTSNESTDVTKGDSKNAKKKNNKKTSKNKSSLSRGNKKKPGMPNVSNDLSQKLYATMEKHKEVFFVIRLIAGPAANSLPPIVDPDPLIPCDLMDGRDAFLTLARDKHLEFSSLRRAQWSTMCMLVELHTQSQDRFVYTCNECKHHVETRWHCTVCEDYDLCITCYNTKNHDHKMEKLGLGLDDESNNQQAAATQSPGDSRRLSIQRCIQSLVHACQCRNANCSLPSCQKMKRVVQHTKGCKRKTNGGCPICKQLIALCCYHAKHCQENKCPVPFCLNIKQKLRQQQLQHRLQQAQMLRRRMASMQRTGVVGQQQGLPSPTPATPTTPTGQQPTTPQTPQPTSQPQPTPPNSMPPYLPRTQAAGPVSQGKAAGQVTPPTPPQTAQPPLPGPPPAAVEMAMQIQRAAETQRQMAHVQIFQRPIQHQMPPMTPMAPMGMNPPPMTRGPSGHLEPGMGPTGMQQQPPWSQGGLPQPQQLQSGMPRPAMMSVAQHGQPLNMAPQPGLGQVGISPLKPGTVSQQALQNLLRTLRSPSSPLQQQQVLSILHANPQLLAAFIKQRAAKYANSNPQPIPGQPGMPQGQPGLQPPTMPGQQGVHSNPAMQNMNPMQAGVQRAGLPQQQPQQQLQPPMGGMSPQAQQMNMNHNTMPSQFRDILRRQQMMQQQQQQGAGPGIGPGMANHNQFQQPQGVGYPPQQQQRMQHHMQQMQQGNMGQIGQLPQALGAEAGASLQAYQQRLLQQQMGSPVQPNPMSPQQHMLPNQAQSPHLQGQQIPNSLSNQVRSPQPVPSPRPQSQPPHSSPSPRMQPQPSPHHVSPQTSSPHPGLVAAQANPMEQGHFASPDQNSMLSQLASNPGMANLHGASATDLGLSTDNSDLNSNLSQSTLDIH
CREB-binding protein/Histone acetyltransferase p300 (Homo sapiens), sequence (Q92793 whole entry, looked up, the tested form may be a part): as the sequence (Q92793 whole entry) above
T3 sequence (Q09472 whole entry, the tested form may be a part, canonical isoform): as the sequence (Q09472 whole entry, looked up, the tested form may be a part) above

SMILES | Ratio IC50 (Homo sapiens) | IC50 [2] [µM] | further results
COc1ccc(CCc2nc3cc(-c4c(C)noc4C)ccn3c2NC2CCCCC2)cc1OC | 8 |  | IC50 (CREB-binding protein [1]): 0.75 µM
COc1ccc(-c2nc3cc(-c4c(C)noc4C)ccn3c2NC2CCCCC2)cc1 | > 4 | > 50 | 
Cc1noc2cc(-c3ccn4c(NC5CCCCC5)c(CCc5ccccc5)nc4c3)ccc12 | 0.06 | 3.02 | IC50 (CREB-binding protein [1]): > 50 µM; inhibition [3]: inactive
COc1ccc(CCCc2nc3cc(-c4c(C)noc4C)ccn3c2NC2CCCCC2)cc1 | 3 |  | 
COc1ccc(CCc2nc3cc(-c4c(C)noc4C)ccn3c2NC23CC4CC(CC(C4)C2)C3)cc1 | 8 |  | 
Cc1[nH]nc2cc(-c3ccn4c(NC5CCCCC5)c(CCc5ccccc5)nc4c3)ccc12 | 0.06 | 0.51 | IC50 (CREB-binding protein [1]): 8.02 µM; inhibition [3]: inactive
COc1ccc(-c2nc3cc(C)cc(C)n3c2NC(C)(C)CC(C)(C)C)cc1 | > 3 | > 50 | 
COc1ccc(Cc2nc3cc(-c4c(C)noc4C)ccn3c2NC2CCCCC2)cc1 | 2 |  | 
COc1ccc(CCc2nc3cc(-c4c(C)noc4C)ccn3c2NCc2ccc(Cl)cc2)cc1 | 5 | 7.94 | IC50 (CREB-binding protein [1]): 1.6 µM
COc1ccc(-c2nc3cc(-c4c(C)noc4C)ccn3c2NC23CC4CC(CC(C4)C2)C3)cc1 | > 23 | > 50 | 
CN1Cc2cc(-c3ccn4c(NC5CCCCC5)c(CCc5ccccc5)nc4c3)ccc2NC1=O | 1 |  | 
COc1ccc(CCc2nc3cc(-c4c(C)noc4C)ccn3c2NC2CCCCC2)cc1 | 41 |  | Kd (CREB-binding protein [4]): 0.265 µM; Kd [5]: 0.285 µM; Kd [6]: 9.2 µM; Tm [7]: 51.1 °C; Tm [8]: 46.8 °C; Tm (CREB-binding protein [9]): 51.5 °C
COc1ccc(-c2nc3cc(C)cc(C)n3c2NC23CC4CC(CC(C4)C2)C3)cc1 | > 3 | > 50 | 
CCOc1ccc(CCc2nc3cc(-c4c(C)noc4C)ccn3c2NC2CCCCC2)cc1Cl | 20 | > 50 | 
COc1ccc(CCc2nc3cc(-c4c(C)noc4C)ccc3n2C[C@H](C)N2CCOCC2)cc1Cl |  | 7.94 | IC50 (MOLM-13): 1.53 µM
COc1ccc(CCCc2nc3cc(-c4c(C)noc4C)ccn3c2NC2CCCCC2)cc1Cl | 3 | 24.5 | Tm [7]: 51.6 °C; Tm [8]: 50.6 °C; IC50 (CREB-binding protein [1]): 8.96 µM; Tm (CREB-binding protein [9]): 55.2 °C
CCOc1ccc(CCc2nc3cc(-c4c(C)noc4C)ccn3c2NC2CCCCC2)cc1 | 30 |  | 
Cc1noc(C)c1-c1ccc2nc(-c3ccc(N4CCN(C(=O)CCCC(=O)NCCCOCCOCCOCCCNC(=O)CCCC[C@@H]5SC[C@@H]6NC(=O)N[C@@H]65)CC4)cc3)c(NC3CCCCC3)n2c1 |  |  | Kd [5]: 13 µM
COc1ccc(-c2nc3cc(-c4c(C)noc4C)ccn3c2NCC(=O)OC(C)(C)C)cc1 | > 3 |  | 
COc1ccc(CCc2nc3cc(-c4c(C)noc4C)ccn3c2NC2CCCCC2)cc1Cl |  |  | inhibition (CREB-binding protein [10]): Active; Kd (CREB-binding protein [4]): 0.315 µM; Kd [5]: 0.215 µM; Kd [6]: > 10 µM; Tm [7]: 50.1 °C; IC50 (MOLM-13): 1.74 µM; Tm [8]: 47 °C; inhibition (CREB-binding protein [11]): Active; Tm (CREB-binding protein [9]): 51.7 °C; inhibition [3]: Active; inhibition (CREB-binding protein [12]): Active
CCCOc1ccc(CCc2nc3cc(-c4c(C)noc4C)ccn3c2NC2CCCCC2)cc1 | 28 |  | 
COc1ccc(CCc2nc3cc(-c4c(C)noc4C)ccn3c2NCCN2CCOCC2)cc1 | 7 |  | 

Second part, led by results:

Ratio IC50 (Homo sapiens) | IC50 [2] [µM] | SMILES | further results
4 |  | COc1ccc(CCc2nc3cc(-c4c(C)noc4C)ccn3c2NCc2ccccc2)cc1 | 
1 |  | Cc1noc(C)c1-c1ccn2c(NC(C)(C)CC(C)(C)C)c(CCc3ccccc3)nc2c1 | 
> 6 | > 50 | Cc1noc(C)c1-c1ccn2c(NCC(=O)OC(C)(C)C)c(CCc3ccccc3)nc2c1 | 
6 |  | COc1ccc(CCc2nc3cc(-c4c(C)noc4C)ccn3c2NC(C)C)cc1OC | 
> 1 |  | CCOc1ccc(CCc2nc3cc(-c4c(C)noc4C)ccn3c2NC(C)(C)CC(C)(C)C)cc1 | 
1 | > 50 | COc1ccc(CCCc2nc3cc(-c4c(C)noc4C)ccn3c2NC(C)(C)CC(C)(C)C)cc1 | IC50 (CREB-binding protein [1]): > 50 µM
6 |  | Cc1noc(C)c1-c1ccn2c(NC(C)(C)C)c(CCc3ccccc3)nc2c1 | 
7 |  | Cc1noc(C)c1-c1ccn2c(NC34CC5CC(CC(C5)C3)C4)c(CCc3ccccc3)nc2c1 | 
> 21 | > 50 | COc1ccc(CCc2nc3cc(-c4c(C)noc4C)ccn3c2NC(C)(C)C)cc1 | 
> 2 | > 50 | COc1ccc(CCc2nc3cc(-c4c(C)noc4C)ccn3c2NC(C)(C)CC(C)(C)C)cc1 | 
1 | > 50 | Cc1noc(C)c1-c1ccn2c(NC(C)(C)CC(C)(C)C)c(CCc3ccc(OC(C)C)cc3)nc2c1 | IC50 (CREB-binding protein [1]): > 50 µM
34 |  | COc1ccc(CCc2nc3cc(-c4c(C)noc4C)ccn3c2NC(C)C)cc1 | IC50 (CREB-binding protein [1]): 0.29 µM
> 2 | > 50 | CCOc1ccc(CCc2nc3cc(-c4c(C)noc4C)ccn3c2NC(C)(C)CC(C)(C)C)cc1Cl | 
10 |  | Cc1noc(C)c1-c1ccn2c(NC3CCCCC3)c(CCc3ccccc3)nc2c1 | Tm [7]: 51 °C; Tm [8]: 44.7 °C; Tm (CREB-binding protein [9]): 49.2 °C
